Screens (PubChem BioAssay)
A selection: hits, their analogues and other compounds. The true share with any hit is near 0.98%.
Rtt109 HAT inh – C. albicans Rtt109 histone acetyltransferase inhibition; Q5AAJ8; purified Rtt109/Vps75, ThioGlo CoA-SH fluorescence, 4 h; inhibition, % at 34.9 µM; actives 0.16% (n = 330,000); AID 540336;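 active = inhibition of at least 50% in every replicate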
Target sequence (Q5AAJ8 whole entry, looked up): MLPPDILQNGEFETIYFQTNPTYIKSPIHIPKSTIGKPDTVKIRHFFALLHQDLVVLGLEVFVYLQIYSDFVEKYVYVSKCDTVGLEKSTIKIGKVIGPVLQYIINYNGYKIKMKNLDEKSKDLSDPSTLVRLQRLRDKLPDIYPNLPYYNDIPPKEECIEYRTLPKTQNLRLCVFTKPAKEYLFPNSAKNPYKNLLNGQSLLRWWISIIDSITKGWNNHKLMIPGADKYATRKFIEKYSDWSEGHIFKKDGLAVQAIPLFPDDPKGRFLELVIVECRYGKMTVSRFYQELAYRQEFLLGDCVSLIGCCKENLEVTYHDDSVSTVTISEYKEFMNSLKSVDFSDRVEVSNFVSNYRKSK
Statin myotox sup – suppressors of simvastatin-induced myotoxicity in C2C12 myotubes; ATP luminescence, 48 h; scaled: DMSO 0, geranylgeraniol control 100; rescue of ATP level, % at 7.49 µM; actives 0.78% (n = 330,000); AID 602340;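 active = mean ATP rescue above about 67%, or every replicate alone reaching that limit, limit read from the data, passing the limit was not always enough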;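 also: myotubes were challenged with 10 µM simvastatin during compound exposure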
PGC1a acetyl inh – lowers PGC1a acetylation signal in U2OS cells; inhibition, % at 15.6 µM; actives 0.17% (n = 350,000); AlphaScreen anti-acetyl-lysine; with virally co-expressed GCN5 acetyltransferase; AID 651687;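 active = every replicate shows inhibition of at least 40%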;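 also: 0% = neutral control wells and 100% = positive control wells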
ERAP1 HTS inh – blocks human ERAP1 aminopeptidase activity | Q9NZ08 | inhibition, % at 10.7 µM | recombinant ERAP1, Leu-AMC fluorescence, 60 min | actives 0.15% (n = 340,000) | AID 652197;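 active = mean replicate inhibition of at least 30%, or all replicates individually reaching that 30% level; inactive = mean below 30% and not every replicate reaching it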;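 also: 0% = neutral control wells and 100% = L-leucinethiol positive control wells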
S100A4 MyoIIA – S100A4-myosin IIA interaction inhibition; P26447; S100A4/TAMRA-MyoIIA peptide fluorescence polarization; inhibition, % at 10.7 µM; actives 0.14% (n = 360,000);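 active = mean inhibition of at least 70% across replicates, with every replicate also reaching that level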
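Material: human S100A4 monomer with TAMRA-labelled myosin IIA peptide; buffer or medium: HEPES pH 7.2 with CaCl2, KCl, NaCl, DTT, Triton; compound dosing: one concentration per compound; schedule: 5 min incubation before reading; benchmarks: neutral control DMSO, positive control TFP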
* = called active by the depositor.

For COc1cccc(-c2ccc3c(c2)[C@H]2[C@H](CCN2C(=O)C2CCCC2)[C@@H](CO)N3)c1 the results were PGC1a acetyl inh 1, ERAP1 HTS inh 2 and S100A4 MyoIIA -6.
For C[C@H]1CN([C@@H](C)CO)C(=O)Cc2cc(NS(=O)(=O)c3ccc(F)cc3)ccc2O[C@@H]1CN(C)Cc1ccc(Cl)c(Cl)c1 the results were Statin myotox sup 69* and PGC1a acetyl inh -5.
Screening Cc1ccc(O)c(NC(=O)c2cc(-c3cccs3)on2)c1 returned Rtt109 HAT inh -11, Statin myotox sup 213*, PGC1a acetyl inh -7, ERAP1 HTS inh 5 and S100A4 MyoIIA -5.
`COc1ccc2c3c(n(C)c2c1)[C@H](CO)N(C(=O)c1ccccc1)CC31CCN(C(=O)c2ccccc2)CC1` gave PGC1a acetyl inh 22, ERAP1 HTS inh -4 and S100A4 MyoIIA 73*.
`O=[N+]([O-])c1ccc(Sc2cccc[n+]2[O-])c2nonc12` gave Rtt109 HAT inh 123*, ERAP1 HTS inh 14 and S100A4 MyoIIA -1.
For COc1ccc(Cn2nnnc2C(c2cc3cc(C)ccc3[nH]c2=O)N2CCOCC2)cc1 (stereo not drawn) the results were Rtt109 HAT inh -4 and Statin myotox sup -13.
Screening CNC[C@H]1OCCCC[C@@H](C)Oc2ccc(NS(C)(=O)=O)cc2C(=O)N([C@H](C)CO)C[C@@H]1C returned Statin myotox sup 46 and PGC1a acetyl inh -1.
`CO[C@@H]1CN(C)C(=O)c2ccc(NC(=O)c3ccccc3F)cc2OC[C@H](C)N(C(=O)c2ccccc2F)C[C@H]1C` gave Statin myotox sup 4, PGC1a acetyl inh 13, ERAP1 HTS inh 0 and S100A4 MyoIIA 12.
`O=C(CCSc1nc(-c2ccco2)cc(C(F)(F)F)n1)Nc1ccc2c(c1)OCO2` gave Rtt109 HAT inh -3, Statin myotox sup 96* and PGC1a acetyl inh -5.
NC[C@@H]1O[C@H](C23CC4CC(CC(C4)C2)C3)Cc2c1ccc(O)c2O was read as Rtt109 HAT inh -7, Statin myotox sup -28, PGC1a acetyl inh 15, ERAP1 HTS inh 31* and S100A4 MyoIIA -7.
CC(C)[C@H](NC(=O)c1ccccc1)C(=O)OCC(=O)c1ccc2c(c1)NC(=O)CO2 was read as Rtt109 HAT inh 1, Statin myotox sup 5 and PGC1a acetyl inh 2.
`O=S(=O)(c1ccc(S(=O)(=O)N(Cc2ccco2)Cc2ccccc2Cl)cc1)N1CCCC1` gave Rtt109 HAT inh -9, Statin myotox sup 94* and PGC1a acetyl inh 10.
`C[C@H]1CN([C@@H](C)CO)C(=O)c2cccc(NC(=O)C3CC3)c2O[C@@H]1CN(C)Cc1ccc(Oc2ccccc2)cc1` gave Statin myotox sup 16, PGC1a acetyl inh -9, ERAP1 HTS inh 0 and S100A4 MyoIIA 4.
Screening COc1cc(CNCCN2CCOCC2)ccc1OCc1cccc(Cl)c1 returned Rtt109 HAT inh 8, Statin myotox sup -22 and PGC1a acetyl inh -4.
`COc1ccc(-c2[nH]ncc2CN(C)CC2CCCCO2)cc1F` (stereo not drawn) gave Rtt109 HAT inh 3, PGC1a acetyl inh -9, ERAP1 HTS inh 1 and S100A4 MyoIIA 8.
Screening COc1c2c(nc3occc13)C(CC=C(C)C)(OC)C(O)CC2 (stereo not drawn) returned Rtt109 HAT inh -3, Statin myotox sup 78*, PGC1a acetyl inh -11 and S100A4 MyoIIA 15.
Screening C[C@@H]1CN([C@H](C)CO)S(=O)(=O)c2ccc(-c3ccncc3)cc2O[C@@H]1CN(C)C(=O)CC1CC1 returned Statin myotox sup -4, PGC1a acetyl inh 0, ERAP1 HTS inh 1 and S100A4 MyoIIA -3.
CCOC(=O)C(C)n1cnc2c(nnn2-c2ccc(C)cc2)c1=O (stereo not drawn) was read as Rtt109 HAT inh -14, Statin myotox sup 4 and PGC1a acetyl inh 67*.
Screening C[C@H]1CN([C@@H](C)CO)C(=O)c2cccc(NC(=O)c3ccc(-c4nccs4)cc3)c2O[C@H]1CN(C)S(=O)(=O)c1cccs1 returned PGC1a acetyl inh 4, ERAP1 HTS inh -2 and S100A4 MyoIIA 1.
C[C@@H]1CN([C@@H](C)CO)C(=O)c2ccccc2-c2ccccc2CO[C@H]1CN(C)S(=O)(=O)c1ccccc1F was read as PGC1a acetyl inh 15.
For N#CCCN1CCNCC1 the results were Rtt109 HAT inh 9, Statin myotox sup 132* and PGC1a acetyl inh 11.
